ChEMBL document CHEMBL2034859, “Simple, fast and efficient synthesis of β-keto esters from the esters of heteroaryl compounds, its antimicrobial study and cytotoxicity towards various cancer cell lines” (Bioorg Med Chem Lett, 2012)

Key:
Format in all cases: functional
NCI-H460 = experiment: Cytotoxicity against human NCI-H460 cells at 1000 nM after 48 hrs by WST-1 assay
How it was run: (§1)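 Cells from ATCC, grown in DMEM with 10% heat-inactivated FBS at 37 °C in humidified 5% CO2. Log-phase cells seeded at 5 × 10^3 cells/well and left to recover overnight, then exposed to varying compound concentrations for 48 h. Controls received medium with 0.2% DMSO vehicle. CCK-8 ([…]) reagent added at 5 µL/well for 2 h, then absorbance read.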

HCT-116 = experiment: Cytotoxicity against human HCT116 cells at 1000 nM after 48 hrs by WST-1 assay
How it was run: (§2)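 Cells from ATCC were grown in DMEM with 10% heat-inactivated FBS at 37 °C in 5% CO2. Log-phase cells were seeded at 5 × 10^3 per well and left to recover overnight. They were then exposed to a range of compound concentrations for 48 h, with 0.2% DMSO as the vehicle control. CCK-8 (WST) reagent was added for 2 h and absorbance was measured.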

ACHN = experiment: Cytotoxicity against human ACHN cells at 1000 nM after 48 hrs by WST-1 assay; how it was run: as §2
Calu-1 = experiment: Cytotoxicity against human Calu1 cells at 1000 nM after 48 hrs by WST-1 assay; how it was run: as §2
PANC-1 = experiment: Cytotoxicity against human PANC1 cells at 1000 nM after 48 hrs by WST-1 assay; how it was run: as §1

CN1CC[C@H](c2c(O)cc(O)c3c(=O)cc(-c4ccccc4Cl)oc23)[C@H](O)C1 [ALVOCIDIB]
Activity (NCI-H460): 71% | Activity (HCT-116): 78% | Activity (ACHN): 71% | Activity (Calu-1): 88% | Activity (PANC-1): 74%
